SUMO1 PPI mod: modulators of SUMO1 protein-protein interactions, primary screen, biochemical, uHTS | SUMO1 binding to a labelled peptide, TR-FRET, 1 h | AID 602429, 2012 | hit rate 0.33% among 360,000 | Small ubiquitin-related modifier 1 (Homo sapiens), P63165 | inhibition, % at 20 µM; in the data active means inhibition above about 37%
Target sequence (P63165 whole entry, looked up): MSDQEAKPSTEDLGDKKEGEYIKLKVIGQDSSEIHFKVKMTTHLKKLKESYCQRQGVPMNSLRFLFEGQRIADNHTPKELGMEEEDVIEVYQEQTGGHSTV
NadD inh: inhibitors of S. aureus NadD, primary screen, biochemical, colorimetric, uHTS; purified NadD enzyme, colorimetric absorbance read-out; inhibition, % at 20 µM; hit rate 0.78% among 360,000; AID 602399, 2012; in the data active means inhibition above about 26%
LMPTP inh: LMPTP phosphatase inhibitors, primary screen, biochemical, fluorescence intensity, uHTS | Low molecular weight phosphotyrosine protein phosphatase (Homo sapiens), P24666 | recombinant LMPTP-A, OMFP fluorogenic substrate | inhibition, % at 20 µM | hit rate 0.22% among 360,000;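 active means compounds that cut the enzyme signal by at least half of the control window in the single-dose screen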
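Test system: LMPTP-A phosphatase enzyme; input: 0.625 nM LMPTP-A final; reagent: OMFP substrate, 400 µM final; compound dosing: 20 µM single dose, 3% DMSO; incubation: 50 min dark incubation at room temperature; measured by: endpoint fluorescence intensity from OMFP dephosphorylation; measure: % inhibition relative to no-enzyme and uninhibited control wells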
Scp1 inh: Scp-1 phosphatase inhibitors, primary screen, biochemical, colorimetric, uHTS; Carboxy-terminal domain RNA polymerase II polypeptide A small phosphatase 1 (Homo …; Recombinant Scp1, phosphopeptide, malachite green phosphate absorbance; inhibition, % at 20 µM; hit rate 0.88% among 340,000; AID 493091, 2011;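 active means inhibition above about 50% at 20 µM, limit read from the data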
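Test system: SCP-1 phosphatase catalytic domain, residues 76-261; measured by: colorimetric phosphate reagent with accelerator and stabiliser, absorbance at 630 nm; timing: enzyme reaction 45 min at room temperature, colour 5 min, stabilisation 30 min; also added: Phosphorylated 17-residue peptide substrate; compound dosing: one concentration, 20 µM, with 1.0% DMSO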
DNMT1 inh: human DNMT1 methyltransferase inhibitors, primary screen, biochemical, molecular beacon, fluorescence, HinP1I cleavage, uHTS | inhibition (reported as % activation of signal), % at 10 µM | hit rate 0.83% among 360,000 | DNA (cytosine-5)-methyltransferase 1 (Homo sapiens), P26358; in the data active means inhibition above about 50%
STEP inh: STEP phosphatase inhibitors, primary screen, biochemical, fluorescence intensity, uHTS. recombinant STEP, OMFP fluorogenic substrate. inhibition, % at 20 µM. hit rate 0.25% among 360,000. AID 588621, 2011;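 active means inhibition at 20 µM, scaled per plate between control wells, above about 37%, limit read from the data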
Target sequence (P54829 whole entry, looked up): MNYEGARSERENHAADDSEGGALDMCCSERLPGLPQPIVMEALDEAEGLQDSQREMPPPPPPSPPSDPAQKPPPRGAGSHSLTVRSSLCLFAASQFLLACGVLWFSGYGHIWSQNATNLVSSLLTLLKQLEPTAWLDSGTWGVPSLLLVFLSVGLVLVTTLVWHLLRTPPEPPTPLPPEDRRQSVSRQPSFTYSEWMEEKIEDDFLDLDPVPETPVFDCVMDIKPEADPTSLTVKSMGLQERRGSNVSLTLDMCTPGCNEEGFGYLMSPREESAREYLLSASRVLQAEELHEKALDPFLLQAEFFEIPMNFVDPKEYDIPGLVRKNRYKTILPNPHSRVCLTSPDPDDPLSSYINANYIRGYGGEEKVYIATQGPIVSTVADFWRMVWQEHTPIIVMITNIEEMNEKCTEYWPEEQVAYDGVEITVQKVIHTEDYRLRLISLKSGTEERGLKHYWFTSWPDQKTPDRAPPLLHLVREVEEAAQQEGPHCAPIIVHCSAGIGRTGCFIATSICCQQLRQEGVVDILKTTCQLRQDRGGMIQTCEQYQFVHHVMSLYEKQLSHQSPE
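Material: STEP (striatal-enriched tyrosine phosphatase) enzyme, cell-free; Compound dosing: 20 µM single dose in 1% DMSO; Technique: fluorescence read at 480 nm ex / 540 nm em; Times: reaction 20 min, ambient temperature; Medium: 50 mM Bis-Tris pH 6.0 with 2.5 mM DTT and 0.005% Tween 20; Also added: OMFP at 25 µM.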
Scp-1 conf: Scp-1 phosphatase inhibitors, retest, confirmation, biochemical, colorimetric, single concentration; shares compounds with Scp1 inh; recombinant SCP-1 catalytic domain, phosphate release, malachite green absorbance; inhibition, % at 20 µM; hit rate 61% among 2,500; AID 540281, 2011
Scp-1 MG ctr: colorimetric readout interference by compounds, confirmation, artefact control for Scp-1 inhibitor project, biochemical, single concentration; shares compounds with Scp1 inh; Colorimetric interference counterscreen, malachite green absorbance 630 nm; apparent inhibition (interference), % at 20 µM; 2,500 tested, under 10 active;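 further: compounds added after enzyme reaction finished so only phosphate colour detection is probed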
Scp-1 Tm shift: Scp-1 binding by thermal shift, confirmation, orthogonal assay for Scp-1 inhibitor project, biophysical, differential scanning fluorimetry. shares compounds with Scp1 inh. thermal shift relative to vanadate control, % at 40 µM. Recombinant SCP1, Sypro Orange thermal shift Tm. hit rate 25% among 1,500;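 active means substances whose mean melting-temperature shift, as a percentage of the reference inhibitor's shift, reaches about 5.3%, limit read from the data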
DNMT1 confirm: DNMT1 methyltransferase inhibitor retest, confirmation, biochemical, molecular beacon, fluorescence, single concentration; DNMT1 molecular beacon HinP1I cleavage; shares compounds with DNMT1 inh; hit rate 8% among 2,300; inhibition, % at 10 µM; AID 602385, 2012;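 active means average inhibition of at least 30% in the single-concentration confirmation test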
Beacon interf: beacon fluorescence artifact counter-screen. shares compounds with DNMT1 inh. DNMT1 molecular beacon spectral interference counterscreen, fluorescence 485/520. activation (fluorescence interference), % at 10 µM. hit rate 1% among 2,300;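 active means activation of at least 30% at 10 µM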;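 further: DNMT1 catalytic domain with a HinP1I cleavage step and a FAM/dabcyl DNA beacon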
Large screens that a line does not name were inactive (follow-up assays come after a bar, where shown). Sampled rows, rich in hits. Any-hit rate of the full collection: about 2.3%.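 How the source made its calls, unless noted: active means inhibition of at least 30% at 20 µM; inactive means the rest.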

C/C(=N\Nc1ccc(S(=O)(=O)Nc2ccc(Cl)cc2)cc1[N+](=O)[O-])c1ccc(N2CCOCC2)cc1	none
Cc1ccc(C(=O)N/C(=C\c2ccc(-c3cccc([N+](=O)[O-])c3)o2)C(=O)NC(C)(C)C)cc1	none
Cc1cc(C(=O)CCC(=O)N2CCN(c3ccccc3)CC2)c(C)s1	none
O=[N+]([O-])c1ccc(NC(=S)NCc2ccc(F)cc2)cc1	none
O=C(c1cccc(S(=O)(=O)Nc2ccccc2Cl)c1)N1CCN(c2ccccc2O)CC1	none
COc1cc(O)c(C(C)=O)c(CC(=O)O)c1	Scp1 inh 64, DNMT1 inh 50 | Scp-1 conf 49 | Scp-1 MG ctr inactive | Scp-1 Tm shift 9.4 | DNMT1 confirm inactive | Beacon interf inactive
CCn1cc(C(=O)NCC(C)C)c(=O)c2cc(F)c(N3CCN(C(=O)c4ccco4)CC3)cc21	none
CC(CS(=O)(=O)c1ccc2c(c1)NC(=O)CS2)C(=O)NCc1ccccc1Cl (configuration not stated)	SUMO1 PPI mod 90.1, Scp1 inh 76.4, DNMT1 inh 93.0 | Scp-1 conf 80.7 | Scp-1 MG ctr inactive | Scp-1 Tm shift inactive | DNMT1 confirm inactive | Beacon interf inactive
COc1ccc(C(=O)NCCc2c[nH]c3ccccc23)cc1[N+](=O)[O-]	none
O=C(Cn1c(NCCO)nc2ccccc21)Nc1ccc2c(c1)OCCCO2	none
CN(Cc1ccccc1)C(=O)CCCn1c(=O)c2cccn2c2cccnc21	none
Cc1ccc(C(=O)OCC(=O)c2ccc(CC(=O)N3CCOCC3)s2)c(C)c1	Scp1 inh 72, DNMT1 inh 55 | Scp-1 conf 78 | Scp-1 MG ctr inactive | Scp-1 Tm shift 6.7 | DNMT1 confirm inactive | Beacon interf inactive
NS(=O)(=O)c1ccc(NC(=O)c2ccc(-c3ccccc3)cc2)cc1	Scp1 inh 60, DNMT1 inh 73 | Scp-1 conf 66 | Scp-1 MG ctr inactive | Scp-1 Tm shift 14 | DNMT1 confirm inactive | Beacon interf inactive
CCOc1ccc(C(C)=O)cc1N1C(=O)C2C3C=CC(C3)C2C1=O (configuration not stated)	Scp1 inh 56.0, DNMT1 inh 70.3 | Scp-1 conf 31.4 | Scp-1 MG ctr inactive | Scp-1 Tm shift inactive | DNMT1 confirm inactive | Beacon interf inactive
O=C(/C=C/c1ccccc1)OCCCN=C1NS(=O)(=O)c2ccccc21	none
CCCCCCNC(=O)c1cc(-c2ccco2)nc2ccccc12	Scp1 inh 71, DNMT1 inh 106 | Scp-1 conf 67 | Scp-1 MG ctr inactive | Scp-1 Tm shift inactive | DNMT1 confirm inactive | Beacon interf inactive
CC(C)C[C@@H](CN1CCC[C@@H]1CN1C(=O)C(=O)NC[C@@H]1Cc1ccccc1)N1C[C@H](Cc2ccc(O)cc2)N(CC2CCCCC2)C(=O)C1=O	none
NS(=O)(=O)c1ccc(NC(=O)C2Cc3ccccc3CN2C(=O)c2ccco2)cc1 (configuration not stated)	Scp1 inh 60.9, DNMT1 inh 59.2 | Scp-1 conf 66.3 | Scp-1 MG ctr inactive | Scp-1 Tm shift 7.9 | DNMT1 confirm inactive | Beacon interf inactive
CCn1c(SCC(=O)O)nc2sc3c(c2c1=O)CCC3	Scp1 inh 73, DNMT1 inh 71 | Scp-1 conf 50 | Scp-1 MG ctr inactive | Scp-1 Tm shift inactive | DNMT1 confirm inactive | Beacon interf inactive
CCCN(CCC)S(=O)(=O)c1ccc(C(=O)Nc2nnc(COC)o2)cc1	none
CCOc1ccccc1/C=C\c1nc(O)c([N+](=O)[O-])c(=O)[nH]1	none
CCOC(=O)CN1C(=O)S/C(=C\c2ccc(-c3ccc(C(=O)O)c(Cl)c3)o2)C1=O	Scp1 inh 90.0, DNMT1 inh 64.8, STEP inh 90.5 | Scp-1 conf 58.5 | Scp-1 MG ctr inactive | Scp-1 Tm shift 11.9 | DNMT1 confirm inactive | Beacon interf inactive
COc1cccc(=O)c2c(C)n(-c3ccc(C(=O)O)cc3)c(C)c12	Scp1 inh 59.7, DNMT1 inh 63.3 | Scp-1 conf inactive | Scp-1 MG ctr inactive | DNMT1 confirm inactive | Beacon interf inactive
COc1cc(NC(=S)N2CCN(CCO)CC2)c(OC)cc1Cl	none
CC(C)(C)c1ccc(C(=O)N2CCOC23CCCCC3)cc1	none (no result: Scp1 inh)
COc1ccc([N+](=O)[O-])cc1NC(=O)CCS(=O)(=O)c1ccc(Br)cc1	Scp1 inh 95, DNMT1 inh 79 | Scp-1 conf 62 | Scp-1 MG ctr inactive | Scp-1 Tm shift inactive | DNMT1 confirm inactive | Beacon interf inactive
Cc1ccc(C)c(SCC(=O)OCC(=O)c2ccco2)c1	Scp1 inh 60, DNMT1 inh 81 | Scp-1 conf 69 | Scp-1 MG ctr inactive | Scp-1 Tm shift inactive | DNMT1 confirm inactive | Beacon interf inactive
O=C(COC(=O)/C=C/c1ccco1)NCc1ccco1	Scp1 inh 72, DNMT1 inh 52 | Scp-1 conf 82 | Scp-1 MG ctr inactive | Scp-1 Tm shift inactive | DNMT1 confirm inactive | Beacon interf inactive

Source: PubChem BioAssay (Sanford-Burnham Center for Chemical Genomics)
